The source made the active and inactive calls. The calls are words filed in the database; no cut-off is given here.

Results on 20 compounds are retold here after ChEMBL document CHEMBL5223159, “Structural and Functional Characterization of Indane-Core CD4-Mimetic Compounds Substituted with Heterocyclic Amines” (ACS Med Chem Lett, 2023).

For the first experiment, the system named is Human immunodeficiency virus 1. Description: Antiviral activity against HIV-1 JRFL assessed as inhibition of viral growth. It counts as functional, organism-based. As to conditions: Human immunodeficiency virus 1, JRFL. The method, boiled down: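 IC50 against JRFL measured in triplicate. Where more than one triplicate experiment was run, the value is the mean IC50 with SEM and N triplicates.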
One may read the IC50 as the concentration that inhibits the measured activity by half. For the compound `CNCc1ccc2c(c1)C[C@H](CNC(=N)N)[C@H]2NC(=O)C(=O)Nc1ccc(Cl)c(F)c1`, the IC50 stood at 9.6 µM.
Still for that read-out and setting: the figure for `N=C(N)NC[C@H]1Cc2ccccc2[C@@H]1NC(=O)C(=O)Nc1ccc(Cl)c(F)c1` is 66.8 µM.

A further experiment deals with Human immunodeficiency virus 1. Description: Antiviral activity against HIV-1 CH58TF infected in primary CD4 T cells isolated from PBMC assessed as antibody dependent cellular toxicity (ADCC) at 50 uM by cell surface staining based assay. It counts as functional, organism-based.
Details: not given
In short, it runs like this: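 Primary CD4 T cells from PBMC infected with HIV-1 CH58TF for 48 h, then surface-stained with 1:1000 HIV+ plasma (n = 3) plus 50 μM compound or DMSO vehicle. Bound IgG detected with Alexa Fluor 647 anti-human IgG secondary by flow cytometry. Mean ± SEM.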
Consider `N=C(N)NC[C@H]1Cc2cc(CN3CC[C@@H](O)C3)ccc2[C@@H]1NC(=O)C(=O)Nc1ccc(Cl)c(F)c1`, for which the outcome was Active.
Turning to `COC(=O)[C@@H]1C[C@@H](O)CN1Cc1ccc2c(c1)C[C@H](CNC(=N)N)[C@H]2NC(=O)C(=O)Nc1ccc(Cl)c(F)c1`, the result was Active.
The same measure, in the same setting: as for `N=C(N)NC[C@H]1Cc2cc(CN3CC[C@H](O)C3)ccc2[C@@H]1NC(=O)C(=O)Nc1ccc(Cl)c(F)c1`, the entry is “Active”; as for `N=C(N)NC[C@H]1Cc2cc(CN3CCNCC3)ccc2[C@@H]1NC(=O)C(=O)Nc1ccc(Cl)c(F)c1`, “Active”.
On the same count and under the same terms, the entry for `N=C(N)NC[C@H]1Cc2cc(CN3CCC[C@H]3CO)ccc2[C@@H]1NC(=O)C(=O)Nc1ccc(Cl)c(F)c1` is “Active”; for `N=C(N)NC[C@H]1Cc2cc(CN3CCC[C@@H]3CO)ccc2[C@@H]1NC(=O)C(=O)Nc1ccc(Cl)c(F)c1` it is “Active”; for `N=C(N)NC[C@H]1Cc2cc(CN3CCC[C@H]3C(N)=O)ccc2[C@@H]1NC(=O)C(=O)Nc1ccc(Cl)c(F)c1` it is “Active”.
Regarding `N=C(N)NC[C@H]1Cc2cc(CN[C@H]3CNC[C@@H]3O)ccc2[C@@H]1NC(=O)C(=O)Nc1ccc(Cl)c(F)c1`, the outcome was Active.
On to `N=C(N)NC[C@H]1Cc2cc(CN3CCCC3)ccc2[C@@H]1NC(=O)C(=O)Nc1ccc(Cl)c(F)c1`, for which the result was Active.

A further experiment has as its system Amphotropic murine leukemia virus. Description: Antiviral activity against A-MLV assessed as inhibition of viral growth. The class given is functional, organism-based.
Details: not given
In short, it runs like this: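 Control virus pseudotyped with amphotropic MLV Env, tested at concentrations up to 100 μM.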
In the case of `CNCc1ccc2c(c1)C[C@H](CNC(=N)N)[C@H]2NC(=O)C(=O)Nc1ccc(Cl)c(F)c1`, the IC50 is above 100 µM.

For the next experiment, the system named is Human immunodeficiency virus 1. Description: Antiviral activity against HIV-1 CH58TF infected in primary CD4 T cells isolated from PBMC assessed as antibody dependent cellular toxicity (ADCC) by measuring killing of p24+ infected cells at 50 uM FACS-based ADCC assay. It counts as functional, organism-based. The conditions noted are these: T cell. In short, it runs like this:
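CH58TF-infected (48 h) primary CD4 T cells from PBMC served as targets in a FACS-based ADCC assay. Plasma from 3 HIV-1-infected individuals at 1:1000, with 50 μM compound or DMSO vehicle. Read-out is killing of p24+ infected cells. Mean ± SEM.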
Consider `N=C(N)NC[C@H]1Cc2cc(CN3CC[C@@H](O)C3)ccc2[C@@H]1NC(=O)C(=O)Nc1ccc(Cl)c(F)c1`, for which the result was Active.
For the compound `COC(=O)[C@@H]1C[C@@H](O)CN1Cc1ccc2c(c1)C[C@H](CNC(=N)N)[C@H]2NC(=O)C(=O)Nc1ccc(Cl)c(F)c1`, the result was inactive.
As for `N=C(N)NC[C@H]1Cc2cc(CN3CC[C@H](O)C3)ccc2[C@@H]1NC(=O)C(=O)Nc1ccc(Cl)c(F)c1`, the result was Active.
Same read-out and setting: the entry for `N=C(N)NC[C@H]1Cc2cc(CN3CCNCC3)ccc2[C@@H]1NC(=O)C(=O)Nc1ccc(Cl)c(F)c1` is “Active”; for `N=C(N)NC[C@H]1Cc2cc(CN3CCC[C@H]3CO)ccc2[C@@H]1NC(=O)C(=O)Nc1ccc(Cl)c(F)c1` it is “Active”.
Take `N=C(N)NC[C@H]1Cc2cc(CN3CCC[C@@H]3CO)ccc2[C@@H]1NC(=O)C(=O)Nc1ccc(Cl)c(F)c1`: the outcome was Active.
As to `N=C(N)NC[C@H]1Cc2cc(CN3CCC[C@H]3C(N)=O)ccc2[C@@H]1NC(=O)C(=O)Nc1ccc(Cl)c(F)c1`, the result was Active.
On to `N=C(N)NC[C@H]1Cc2cc(CN[C@H]3CNC[C@@H]3O)ccc2[C@@H]1NC(=O)C(=O)Nc1ccc(Cl)c(F)c1`, for which the outcome was Active.
Still for that read-out and setting: the entry for `N=C(N)NC[C@H]1Cc2cc(CN3CCCC3)ccc2[C@@H]1NC(=O)C(=O)Nc1ccc(Cl)c(F)c1` is “Active”.

The test system of another experiment is Human immunodeficiency virus 1. Description: Antiviral activity against HIV-1 JRFL infected in HEK293T cells coexpressing firefly luciferase gene incubated for 1 hr. It counts as functional, organism-based. The conditions noted are these: Human immunodeficiency virus 1, JRFL, HEK-293T.
In the case of `N=C(N)NC[C@H]1Cc2cc(CN3CC[C@@H](O)C3)ccc2[C@@H]1NC(=O)C(=O)Nc1ccc(Cl)c(F)c1`, the IC50 amounted to 10.2 µM.
On the same count and under the same terms, the figure for `N=C(N)NC[C@H]1Cc2cc(CN3CCC[C@H]3C(=O)O)ccc2[C@@H]1NC(=O)C(=O)Nc1ccc(Cl)c(F)c1` is 45.1 µM; for `COC(=O)[C@@H]1C[C@@H](O)CN1Cc1ccc2c(c1)C[C@H](CNC(=N)N)[C@H]2NC(=O)C(=O)Nc1ccc(Cl)c(F)c1` it is 6.4 µM.
The same measure, in the same setting: the figure for `N=C(N)NC[C@H]1Cc2cc(CN3CC[C@H](O)C3)ccc2[C@@H]1NC(=O)C(=O)Nc1ccc(Cl)c(F)c1` is 9.2 µM; for `N=C(N)NC[C@H]1Cc2cc(CN3CCNCC3)ccc2[C@@H]1NC(=O)C(=O)Nc1ccc(Cl)c(F)c1` it is 4 µM; for `N=C(N)NC[C@H]1Cc2cc(CN3CCC[C@H](C(=O)O)C3)ccc2[C@@H]1NC(=O)C(=O)Nc1ccc(Cl)c(F)c1` it is 60 µM.
The same measure, in the same setting: as for `N=C(N)NC[C@H]1Cc2cc(CN3CCCCC3)ccc2[C@@H]1NC(=O)C(=O)Nc1ccc(Cl)c(F)c1`, the figure is 5.5 µM; as for `N#CC1CCN(Cc2ccc3c(c2)C[C@H](CNC(=N)N)[C@H]3NC(=O)C(=O)Nc2ccc(Cl)c(F)c2)CC1`, 60.7 µM; as for `N=C(N)NC[C@H]1Cc2cc(CN3CCC[C@H]3CO)ccc2[C@@H]1NC(=O)C(=O)Nc1ccc(Cl)c(F)c1`, 13.5 µM.
Turning to `N=C(N)NC[C@H]1Cc2cc(CN3CCC[C@@H]3CO)ccc2[C@@H]1NC(=O)C(=O)Nc1ccc(Cl)c(F)c1`, the IC50 stood at 11.1 µM.
The same measure, in the same setting: the figure for `N=C(N)NC[C@H]1Cc2cc(CN3CCC(C(N)=O)CC3)ccc2[C@@H]1NC(=O)C(=O)Nc1ccc(Cl)c(F)c1` is 33 µM; for `N=C(N)NC[C@H]1Cc2cc(CN3CCC[C@@H]3C(=O)O)ccc2[C@@H]1NC(=O)C(=O)Nc1ccc(Cl)c(F)c1` it is 32.4 µM; for `N=C(N)NC[C@H]1Cc2cc(CN3CCC[C@H]3C(N)=O)ccc2[C@@H]1NC(=O)C(=O)Nc1ccc(Cl)c(F)c1` it is 12 µM.
`N=C(N)NC[C@H]1Cc2cc(CN3CC[C@H](N)C3)ccc2[C@@H]1NC(=O)C(=O)Nc1ccc(Cl)c(F)c1`: half-maximal inhibition (IC50) required 10.1 µM.
On to `N=C(N)NC[C@H]1Cc2cc(CN[C@H]3CNC[C@@H]3O)ccc2[C@@H]1NC(=O)C(=O)Nc1ccc(Cl)c(F)c1`, for which the half-inhibitory concentration (IC50) was 7.5 µM.
With `N=C(N)NC[C@H]1Cc2cc(CN3CCN(c4ccc(F)cc4F)CC3)ccc2[C@@H]1NC(=O)C(=O)Nc1ccc(Cl)c(F)c1`, inhibition was half-maximal at 50 µM (IC50).
As to `N=C(N)NC[C@H]1Cc2cc(CN3CCCC3)ccc2[C@@H]1NC(=O)C(=O)Nc1ccc(Cl)c(F)c1`, the IC50 came to 4 µM.
The same measure, in the same setting: as for `N=C(N)NC[C@H]1Cc2cc(CN3CC[C@@H](N)C3)ccc2[C@@H]1NC(=O)C(=O)Nc1ccc(Cl)c(F)c1`, the figure is 14 µM.

In another experiment the test system is Amphotropic murine leukemia virus. Description: Antiviral activity against A-MLV infected in HEK293T cells coexpressing firefly luciferase gene incubated for 1 hr. It counts as functional, organism-based. As to conditions: HEK-293T.
Compound `N=C(N)NC[C@H]1Cc2cc(CN3CCNCC3)ccc2[C@@H]1NC(=O)C(=O)Nc1ccc(Cl)c(F)c1` returned a half-inhibitory concentration (IC50) above 100 µM.
The compound `N=C(N)NC[C@H]1Cc2cc(CN3CCCCC3)ccc2[C@@H]1NC(=O)C(=O)Nc1ccc(Cl)c(F)c1` registered an IC50 above 100 µM.
`N=C(N)NC[C@H]1Cc2cc(CN3CCCC3)ccc2[C@@H]1NC(=O)C(=O)Nc1ccc(Cl)c(F)c1` returned an IC50 above 100 µM.

The next experiment concerns Human immunodeficiency virus 1. Description: Antiviral activity against HIV-1 JRFL infected in primary CD4 T cells isolated from PBMC assessed as antibody dependent cellular toxicity (ADCC) at 50 uM by cell surface staining based assay.
Details: not given
The class given is functional, organism-based.
For the compound `COC(=O)[C@@H]1C[C@@H](O)CN1Cc1ccc2c(c1)C[C@H](CNC(=N)N)[C@H]2NC(=O)C(=O)Nc1ccc(Cl)c(F)c1`, the outcome was inactive.
